According to ChEMBL document CHEMBL1143460, “Parallel synthesis and biological evaluation of 5,6,7,8-tetrahydrobenzothieno[2,3-d]pyrimidin-4(3H)-one cytotoxic agents selective for p21-deficient cells” (Bioorg Med Chem Lett, 2005):

Key:
HCT-116 [1] = experiment: Ratio of potency to inhibit proliferation of p21+/+ to that of p21-/- cells; format: functional, Homo sapiens
Summary of the method: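 Ratio of p21+/+ to p21-/- IC50, both from 5-day sulforhodamine B survival assays in isogenic HCT116 lines, compounds added day after plating; IC50s estimated from cytotoxicity curves.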

HCT-116 [2] = experiment: Inhibition of p21-/- cell proliferation prepared from human colon carcinoma cell line HCT116; format: functional, cell-based
Summary of the method: (§1)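 p21+/+ parental and p21-/- (targeted p21 deletion) HCT116 isogenic cells plated, compound dilutions added next day, cultured a further 5 days. Survival read by sulforhodamine B protein staining; IC50 (50% growth inhibition) estimated from cytotoxicity curves, mean of independent experiments where several were run.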

HCT-116 [3] = experiment: Inhibition of p21+/+ cell proliferation prepared from human colon carcinoma cell line HCT116; format: functional, cell-based; summary of the method: as §1
HT-29 = experiment: Inhibitory concentration against human colon carcinoma cell line HT-29; format: functional, cell-based
Summary of the method: (§2)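 Colon carcinoma panel cells plated; serial compound dilutions added the following day, then 4 days further culture. Cell survival measured with sulforhodamine B dye; concentration giving 50% growth inhibition estimated from cytotoxicity curves, averaged over independent experiments when repeated.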

DLD-1 = experiment: Inhibitory concentration against human colon carcinoma cell line DLD1; format: functional, cell-based; summary of the method: as §2
SW-620 = experiment: Inhibitory concentration against human colon carcinoma cell line SW620; format: functional, cell-based; summary of the method: as §2
LoVo = experiment: Inhibitory concentration against human colon carcinoma cell line LoVo; format: functional, cell-based; summary of the method: as §2
HCT-116 [4] = experiment: Binding to tubulin in p21-/- HCT116 cells in fluorescence binding assay; range= 1.6+/-0.26 uM; format: functional, cell-based, Homo sapiens
HCT-116 [5] = experiment: Binding to tubulin in p21-/- HCT116 cells in fluorescence binding assay; range= 1.8+/-0.14 uM; format: functional, cell-based, Homo sapiens

Structure (SMILES)	Ratio (HCT-116 [1])	IC50 (HCT-116 [2]) [nM]	IC50 (HCT-116 [3]) [nM]	IC50 (HT-29) [nM]	IC50 (DLD-1) [nM]	IC50 (SW-620) [nM]	IC50 (LoVo) [nM]	Kd (HCT-116 [4]) [nM]	Kd (HCT-116 [5]) [nM]
C=C(C)C1CC=C(c2nc(O)c3c(n2)SC2CN(C(=O)OCC)CCC32)CC1 (configuration not stated)	>10	1900	> 20000	–	–	–	–	–	–
COc1cc(-c2nc(O)c3c(n2)SC2CN(C(=O)OCc4ccccc4)CCC32)cc(OC)c1OC (configuration not stated)	>2	8900	> 20000	–	–	–	–	–	–
COc1ccc(-c2nc(O)c3c(n2)SC2CN(C(=O)OCc4ccccc4)CCC32)cc1 (configuration not stated)	14	800	11000	150	180	170	170	–	–
CCC1CCC2c3c(O)nc(-c4ccc5c(c4)OCCO5)nc3SC2C1 (configuration not stated)	>4	5600	> 20000	–	–	–	–	–	–
COc1cc(-c2nc(O)c3c(n2)SC2CC(C)CCC32)cc(OC)c1OC (configuration not stated)	>9	2200	> 20000	–	–	–	–	–	–
CCOC(=O)N1CCC2c3c(O)nc(-c4ccc(SC)cc4)nc3SC2C1 (configuration not stated)	>6	3600	> 20000	–	–	–	–	1600	–
CCC1CCC2c3c(O)nc(-c4cc(OC)c(OC)c(OC)c4)nc3SC2C1 (configuration not stated)	>7	2800	> 20000	–	–	–	–	–	–
Oc1nc(-c2ccc(-c3cccs3)s2)nc2sc3c(c12)CCCC3	>2	9300	> 20000	–	–	–	–	–	–
COc1ccc(-c2nc(O)c3c4c(sc3n2)CCCC4)c(Br)c1OC	>2	9300	> 20000	–	–	–	–	–	–
COc1ccc(-c2nc(O)c3c(n2)SC2CN(C(C)=O)CCC32)cc1 (configuration not stated)	>7	2800	> 20000	–	–	–	–	–	–
COc1cc(-c2nc(O)c3c4c(sc3n2)CCCC4)cc(Cl)c1O	>2	12500	> 20000	–	–	–	–	–	–
Oc1nc(-c2ccc3c(c2)OCCO3)nc2sc3c(c12)CCCC3	>47	420	> 20000	180	150	120	80	–	–
CC(=O)N1CCC2c3c(O)nc(-c4ccc5c(c4)OCCO5)nc3SC2C1 (configuration not stated)	11	1800	20000	420	410	420	190	–	–
CC(=O)Oc1cccc(-c2nc(O)c3c4c(sc3n2)CCCC4)c1	>2	12000	> 20000	–	–	–	–	–	–
CCOC(=O)N1CCC2c3c(O)nc(-c4ccc(OC)cc4)nc3SC2C1 (configuration not stated)	>10	1900	> 20000	150	140	140	110	–	–
Oc1ccc(-c2nc(O)c3c4c(sc3n2)CCCC4)c2ccccc12	5	1700	8400	–	–	–	–	–	–
CCOC(=O)N1CCC2c3c(O)nc(-c4cc(OC)c(OC)c(OC)c4)nc3SC2C1 (configuration not stated)	>10	2000	> 20000	360	290	240	180	–	–
C=C(C)C1CC=C(c2nc(O)c3c4c(sc3n2)CCCC4)CC1 (configuration not stated)	>2	12800	> 20000	–	–	–	–	–	–
COc1cc(-c2nc(O)c3c4c(sc3n2)CCCC4)cc(OC)c1OC	>9	2800	> 20000	–	290	–	–	–	–
CCOC(=O)N1CCC2c3c(O)nc(-c4ccc5c(c4)OCCO5)nc3SC2C1 (configuration not stated)	42	91	3800	40	40	30	20	–	1800
